# Assay outcomes from PubChem BioAssay.
# The list is not random: actives were taken first. Their share in the collection is about 2.8%.
# MC4R ag barr: human MC4R agonism via beta-arrestin. P32245. U2OS MC4R beta-arrestin complementation, luminescence; percent of melanotan II response, DMSO zero. activation, % at 8.9 µM. hit rate 0.98% among 360,000;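 active = activation above a per-plate cutoff, the mean activation of sample wells on that plate plus 3 SD, cut at about 8% in these data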
# Target sequence (P32245 whole entry, looked up): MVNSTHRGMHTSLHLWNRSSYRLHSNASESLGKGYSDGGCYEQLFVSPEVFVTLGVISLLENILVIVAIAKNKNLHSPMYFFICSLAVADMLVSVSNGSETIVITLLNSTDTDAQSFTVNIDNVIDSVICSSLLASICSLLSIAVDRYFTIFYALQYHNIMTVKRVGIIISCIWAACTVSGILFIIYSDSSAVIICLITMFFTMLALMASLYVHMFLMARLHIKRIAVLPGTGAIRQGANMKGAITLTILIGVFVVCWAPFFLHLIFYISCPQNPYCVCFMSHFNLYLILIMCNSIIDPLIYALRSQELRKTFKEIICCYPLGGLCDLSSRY
# MC4R antag cAMP: human MC4R antagonism in cAMP assay; P32245; MC4R-expressing cells, MTII-stimulated cAMP, LANCE TR-FRET; inhibition, % at 6.5 µM; hit rate 0.48% among 360,000; AID 540295;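 active = inhibition above its plate's cutoff, the mean of tested wells on that plate plus 3 SD, cut at about 29% in these data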;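 note: 0% = Melanotan II alone and 100% = Melanotan II plus saturating MCL0020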
#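 material = U2OS cells stably expressing human melanocortin 4 receptor (MC4R) | also added = Melanotan II challenge | dosing = single nominal compound dose of 6.5 µM | detection = TR-FRET with Eu-cAMP and labeled anti-cAMP, 671 nm | replication = singlicate | timing = compound 30 min, challenge 1 h, detection 1 h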
# HTR2A ag: agonists of mouse serotonin 5-HT2A receptor (HTR2A). CHO-K1 mHTR2A beta-arrestin complementation, luminescence; percent of 30 µM serotonin response. hit rate 0.66% among 360,000. activation, % at 7.6 µM. P35363;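 active = activation above a run cutoff, the mean activation of all tested compounds plus 3 SD, cut at about 14% in these data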;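 note: 0% = plate median of compound wells and 100% = 30 µM serotonin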
# EBI2 antag: blocks human EBI2 receptor beta-arrestin signaling; P32249; EBI2 beta-arrestin recruitment, luminescence, 7a,25-OHC stimulated; inhibition, % at 5 µM; hit rate 0.81% among 360,000; AID 651636; in the data active = inhibition above about 38%;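 note: enzyme fragment complementation signal reports receptor beta-arrestin coupling in cells; 0% = agonist plus DMSO wells and 100% = wells without agonist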
# U2OS cAMP counter: U2OS forskolin cAMP inhibition counter-screen; AID 602193; parental U2OS, LANCE TR-FRET; inhibition, % at 6.5 µM; hit rate 26% among 1,600; shares compounds with MC4R antag cAMP;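 active = mean inhibition over triplicates above the low-control well mean plus 3 SD, set per campaign, cut at about 13% in these data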;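 note: signal is single emission at 671 nm which falls as cellular cAMP rises; 0% = forskolin-stimulated wells and 100% = buffer without forskolin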
# MC4R antag conf: human MC4R cAMP antagonism confirmation. shares compounds with MC4R antag cAMP. MC4R-expressing cells, MTII-stimulated cAMP, TR-FRET. inhibition, % at 6.5 µM. hit rate 27% among 1,600. AID 602195; in the data active = inhibition above about 29%;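 note: 0% = agonist stimulated wells alone and 100% = agonist stimulated wells plus saturating reference antagonist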
# Active calls of the source: *; . = no result shown.
SMILES,MC4R ag barr,MC4R antag cAMP,HTR2A ag,EBI2 antag,U2OS cAMP counter,MC4R antag conf
Nc1nc(Sc2ccc(C(F)(F)F)cn2)n[nH]1,-1.9,30.2*,2.7,-10.2,-5.8,-19.6
O=C1Nc2cccc3c2N(CCC3)C2=C1CCC2,-0.3,29.5*,2.3,0.8,1.3,11.5
C[C@H](CO)N1C[C@H](C)[C@@H](CN(C)CC2CC2)OCc2cnnn2CCCC1=O,-1.6,14.1,10.3,-6.2,.,.
CCOC(=O)CNC(=S)N(CCCN1CCCCCC1)Cc1cccs1,0.2,33.9*,6.7,5.1,0.8,0.4
Cc1ccccc1CNC(=O)c1ccc(Cl)c([N+](=O)[O-])c1,-1.5,30.7*,2.3,9.5,20.0*,41.5*
COCCc1ncc(CN2CCCCC2C(=O)Nc2ccc(Oc3ccccc3)nc2)cn1 (stereo not given),-3.0,1.4,-0.5,18.6,.,.
O=C(CNc1ccc(F)cc1)N/N=C1\CCCc2ccccc21,-0.9,29.9*,0.1,10.4,1.1,5.7
COc1ccc(C(=O)/C=C/C(=O)N(CC(=O)NC2CCCCC2)CC2CCCO2)c(O)c1 (stereo not given),-5.0,15.1,-9.6,6.0,.,.
Cc1cc(C)c(S(=O)(=O)NCC(=O)NCc2ccccn2)c(C)c1,-2.6,30.4*,5.6,-9.8,0.3,-1.8
O=C(COc1ccc2ccccc2c1)N1CCCC1,-1.6,8.8,-0.9,33.1,.,.
CC(=O)Nc1ccc(NC(=O)c2nc(S(=O)(=O)Cc3ccccc3)ncc2Cl)cc1,-4.0,18.2,-4.1,-0.4,.,.
Cc1nc(N2CCN(c3ccccc3F)CC2)[nH]c(=O)c1C,-0.3,4.5,-5.7,-0.2,.,.
O=C(CSc1ccccn1)C12CC3CC(CC(C3)C1)C2,3.6,31.5*,-0.1,9.6,1.8,-4.7
Cc1c(NC(=O)COC(=O)c2cccn2C)c(=O)n(-c2ccccc2)n1C,-1.3,-0.6,-0.2,4.2,.,.
COc1ccccc1CN(C)C[C@@H]1OCc2cnnn2CCCC(=O)N([C@H](C)CO)C[C@H]1C,0.8,7.8,3.1,-10.7,.,.
N#CC1(NC(=O)CN2C(=O)c3ccccc3C2=O)CCCCC1,-2.0,1.3,2.2,-7.7,.,.
COC(=O)C[C@H]1C[C@H]2c3cc(NC(=O)Cc4ccncc4)ccc3O[C@H]2[C@@H](CO)O1,-0.4,-1.1,-0.6,4.5,.,.
CCOc1ccc(S(=O)(=O)N2CCc3ccccc3C2)cc1,-1.8,0.0,-6.3,-10.0,.,.
O=C1OCCC1Sc1nnc(-c2ccc(F)cc2)n1Cc1ccccc1 (stereo not given),-1.7,32.1*,-4.3,-0.6,25.8*,32.3*
Fc1ccccc1N1CCN(C(c2ccnc3ccccc23)c2nnnn2-c2ccc3c(c2)OCCO3)CC1 (stereo not given),.,.,-3.7,12.8,.,.
CC1(C(=O)NS(=O)(=O)C2CC2)CCCN(C(=O)c2cccc(Cl)c2)C1 (stereo not given),2.6,18.4,0.7,-10.0,.,.
Cc1ccc(NC(=O)CN2CCC(NC(=O)c3cccc(F)c3)CC2)cc1C,2.7,30.4*,3.5,-3.1,1.8,-6.8
COC(=O)COc1ccc(S(=O)(=O)N2CCc3ccccc3C2)cc1,-0.4,28.7*,-0.6,-1.6,14.2*,24.8
COc1ccc(C(=O)CCN2CCCCCC2)cc1,-1.9,40.1*,0.0,-2.0,15.3*,23.6
COc1ccc(NC(=O)NCc2ccco2)c(OC)c1,-1.1,32.6*,2.1,-14.5,1.7,1.8
O=C(OCc1cn([C@H]2CN(CC3CCCCC3)[C@@H](c3ccccc3)C[C@@H]2O)nn1)c1ccccc1,0.4,6.2,0.9,-7.1,.,.
COc1ccc(NC(=O)/C(Cl)=C(/Cl)S(=O)(=O)Cc2ccccc2)cn1,-3.2,55.8*,-4.8,60.9*,33.8*,48.9*
CC(O)(c1ccncc1)c1nc(-c2cccc(C(F)(F)F)c2)cs1 (stereo not given),0.2,-5.8,1.8,11.9,.,.
O=C(OC1CCOC1=O)c1cc(-c2ccc(Cl)cc2)nc2ccccc12 (stereo not given),-0.4,35.1*,-4.1,-8.8,17.4*,23.3
